In ChEMBL document CHEMBL1143978, “Novel 1,3,4-thiadiazolium-2-phenylamine chlorides derived from natural piperine as trypanocidal agents: chemical and biological studies” (Bioorg Med Chem, 2008):

Key:
Trypanosoma cruzi [1] = assay: Antiparasitic activity against Trypanosoma cruzi Y epimastigote; type: functional, organism-based
In short: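 Y-strain epimastigotes (1×10^5 cells) grown in BHI with hemin, folic acid and 5% heat-inactivated FCS at 28 °C, with or without compound. DMSO final was 0.05%, and controls contained the same DMSO. After 7 days, live parasites were counted directly in a Neubauer chamber. IC50 is the mean of triplicate experiments.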

[2] = Cytotoxicity against mouse macrophages after 72 hrs; type: cell-based, Macrophage; conditions: read-out: LD50
In short: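 Murine peritoneal macrophages seeded at 1.10⁶ cells/well in RPMI with 10% FCS and allowed to attach 24 h at 37 °C. Exposed 72 h to compounds in DMSO (final solvent at most 0.05%). Washed with PBS, trypan blue added (final 0.01%), and 200 cells counted in a Neubauer chamber for membrane permeability. IC50 is the mean of triplicate experiments.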

Trypanosoma cruzi [3] = assay: Antiparasitic activity against Trypanosoma cruzi Y trypomastigotes; type: functional, organism-based
Trypanosoma cruzi [4] = assay: Antiparasitic activity against Trypanosoma cruzi Y amastigotes; type: functional, organism-based
In short: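 Resident peritoneal macrophages from uninfected BALB/c mice, once adhered, infected with T. cruzi metacyclic trypomastigotes at 10:1 parasite/macrophage for 1 h at 37 °C, 5% CO2. Free parasites washed off with PBS, then 72 h with compound at […]. Methanol-fixed, Giemsa-stained. 200 cells counted in triplicate for % infected cells, amastigotes per macrophage and endocytic index.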

SMILES | IC50 (Trypanosoma cruzi [1]) | CC50 at 72 h [2] | IC50 (Trypanosoma cruzi [3]) | IC50 (Trypanosoma cruzi [4])
O=[N+]([O-])c1cc2c(cc1/C=C/c1sc(Nc3ccccc3)n[n+]1-c1ccccc1)OCO2 | 0.64 µM | 1.08 µM | – | –
c1ccc(Nc2n[n+](-c3ccccc3)c(CCCCc3ccc4c(c3)OCO4)s2)cc1 | 31.5 µM | – | – | –
O=[N+]([O-])c1cc2c(cc1CCc1sc(Nc3ccccc3)n[n+]1-c1ccccc1)OCO2 | 40.8 µM | – | – | –
c1ccc(Nc2n[n+](-c3ccccc3)c(CCc3ccc4c(c3)OCO4)s2)cc1 | 83.4 µM | – | – | –
O=[N+]([O-])c1cc2c(cc1-c1sc(Nc3ccccc3)n[n+]1-c1ccccc1)OCO2 | 13.4 µM | 6.62 µM | – | –
c1ccc(Nc2n[n+](-c3ccccc3)c(-c3ccc4c(c3)OCO4)s2)cc1 | 113 µM | – | – | –
O=[N+]([O-])c1cc2c(cc1CCCCc1sc(Nc3ccccc3)n[n+]1-c1ccccc1)OCO2 | 45.2 µM | – | – | –
C(/C=C/c1sc(Nc2ccccc2)n[n+]1-c1ccccc1)=C\c1ccc2c(c1)OCO2 | 10.8 µM | 38.6 µM | 6.7 µM | 1.35 µM
C(=C\c1sc(Nc2ccccc2)n[n+]1-c1ccccc1)/c1ccc2c(c1)OCO2 | 4.13 µM | 1.95 µM | – | –
O=C(Cn1ccnc1[N+](=O)[O-])NCc1ccccc1 [BENZNIDAZOLE] | – | – | 6.61 µM | 2.51 µM
O=C(/C=C/C=C/c1ccc2c(c1)OCO2)N1CCCCC1 [PIPERINE] | 7.31 µM | 20 µM | – | 4.91 µM
